The array DNA melting data of Ke et al. (doi:10.1101/2024.01.08.574731)

Assays:
[1] = folding enthalpy; higher = less favourable; fluorescence melt of hairpins on a sequencing array, two-state fit; conditions: sodium 0.088 M
Method in brief: (§1)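 With Cy3 and quencher oligos annealed, library hairpins on a sequenced MiSeq flow cell were imaged for Cy3 fluorescence in 50 mM Na-HEPES pH 8.0, 25 mM NaCl, in 2.5 °C steps up to 60 °C. Melting temperature and folding enthalpy were derived from bootstrapped two-state fits of signals normalised to pre-quench Cy3 and to control constructs. Four replicates were combined by inverse variance, with fitted temperatures raised by 9.35 °C to match UV melts.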

[2] = melting temperature; fluorescence melt of hairpins on a sequencing array, two-state fit, raised by 9.35 °C to match UV melts; conditions: sodium 0.088 M
Method in brief: as §1

GCAATCGAAAGATAATGC ((((((....)))..)))
folding enthalpy [1]: -16.3 kcal/mol
Tm [2]: 27.8 °C

GCAATCGAAAGATAGTGC ((((((....)))..)))
folding enthalpy [1]: -22.9 kcal/mol
Tm [2]: 32 °C

GCAATCGAAAGATCGTGC ((((((....)))..)))
folding enthalpy [1]: -16.1 kcal/mol
Tm [2]: 28 °C

GCAATCGGAAACGATTAC (.(((((....))))).)
folding enthalpy [1]: -16.1 kcal/mol
Tm [2]: 38 °C

GCAATGCGAAAGCAGGGC ((..(((....)))..))
folding enthalpy [1]: -25.4 kcal/mol
Tm [2]: 60.9 °C

GCAATGCGAAAGCAGTGC (((.(((....))).)))
folding enthalpy [1]: -33.6 kcal/mol
Tm [2]: 65.6 °C

GCAATGCGAAAGCCGTGC (((..((....))..)))
folding enthalpy [1]: -20.4 kcal/mol
Tm [2]: 35.4 °C

GCAATGCGAAAGCCTTGC ((((.((....)).))))
folding enthalpy [1]: -27.6 kcal/mol
Tm [2]: 53.9 °C

GCAATGCGAAAGCTCTGC (((..((....))..)))
folding enthalpy [1]: -16.1 kcal/mol
Tm [2]: 37.2 °C

GCAATGCGAAAGCTTAGC ((.(.((....)).).))
folding enthalpy [1]: -15.9 kcal/mol
Tm [2]: 36.4 °C

GCAATGGAAACATTGC ((((((....))))))
folding enthalpy [1]: -42.1 kcal/mol
Tm [2]: 58.1 °C

GCAATGGGAAACCACTGC (((.(((....))).)))
folding enthalpy [1]: -28.6 kcal/mol
Tm [2]: 39.1 °C

GCAATTCGAAAGAACTGC (((.(((....))).)))
folding enthalpy [1]: -31.4 kcal/mol
Tm [2]: 43.4 °C

GCACAACGAAAGTTTGC (((.(((....))))))
folding enthalpy [1]: -25.6 kcal/mol
Tm [2]: 44.5 °C

GCACAACGAAAGTTTTGC (((.(((....))).)))
folding enthalpy [1]: -37.7 kcal/mol
Tm [2]: 46.9 °C

GCACAAGAAATTGTGC ((((((....))))))
folding enthalpy [1]: -36 kcal/mol
Tm [2]: 57.3 °C

GCACAAGGAAACTTATGC (((.(((....))).)))
folding enthalpy [1]: -18.7 kcal/mol
Tm [2]: 29.4 °C

GCACAAGGAAACTTGCGC ((.((((....)))).))
folding enthalpy [1]: -37.9 kcal/mol
Tm [2]: 48.4 °C

GCACACCCGAAAGGGTGC (((..(((....))))))
folding enthalpy [1]: -5.94 kcal/mol
Tm [2]: 38.6 °C

GCACACGAAAGTGATTGC ((((((....)))..)))
folding enthalpy [1]: -18.5 kcal/mol
Tm [2]: 39.8 °C

GCACACGAAAGTGTTGC ((((((....))).)))
folding enthalpy [1]: -32.5 kcal/mol
Tm [2]: 53.8 °C

GCACACGGAAACGCATGC (((..((....))..)))
folding enthalpy [1]: -12.7 kcal/mol
Tm [2]: 26.4 °C

GCACACGGAAACGCGTGC ((((.((....)).))))
folding enthalpy [1]: -47.3 kcal/mol
Tm [2]: 57 °C

GCACACGGAAACGTGCGC ((.((((....)))).))
folding enthalpy [1]: -42.2 kcal/mol
Tm [2]: 60.5 °C

GCACAGCGAAAGCAGGGC ((.(.((....)).).))
folding enthalpy [1]: -25.8 kcal/mol
Tm [2]: 62.5 °C

GCACAGCGAAAGCCGGGC ((.(.((....)).).))
folding enthalpy [1]: -22.4 kcal/mol
Tm [2]: 55.7 °C

GCACAGCGAAAGCCTTGC (((..((....))..)))
folding enthalpy [1]: -8.82 kcal/mol
Tm [2]: 39 °C

GCACAGCGAAAGCGATGC (((..((....))..)))
folding enthalpy [1]: -15.8 kcal/mol
Tm [2]: 51.6 °C

GCACAGCGAAAGCTAAGC ((..(((....)))..))
folding enthalpy [1]: -12.1 kcal/mol
Tm [2]: 40.4 °C

GCACAGCGAAAGCTCAGC ((..(((....)))..))
folding enthalpy [1]: -10.5 kcal/mol
Tm [2]: 33.9 °C

GCACAGCGAAAGCTCTGC (((.(((....))).)))
folding enthalpy [1]: -25.6 kcal/mol
Tm [2]: 40.6 °C

GCACATACGAAAGTATGC (((..(((....))))))
folding enthalpy [1]: -9.91 kcal/mol
Tm [2]: 35.4 °C

GCACATCGAAAGATTTGC (((.(((....))).)))
folding enthalpy [1]: -36.1 kcal/mol
Tm [2]: 45.2 °C

GCACCAGGAAACTGATGC (((.(((....))).)))
folding enthalpy [1]: -28.6 kcal/mol
Tm [2]: 45 °C

GCACCCGAAAGGGATTGC ((((((....)))..)))
folding enthalpy [1]: -18 kcal/mol
Tm [2]: 42.3 °C

GCACCCGAAAGGGCTTGC ((((((....)))..)))
folding enthalpy [1]: -14.9 kcal/mol
Tm [2]: 46.6 °C

GCACCCGAAAGGGGATGC ((((((....)))..)))
folding enthalpy [1]: -19.6 kcal/mol
Tm [2]: 50.8 °C

GCACCCGGAAACGAGCGC ((.(.((....)).).))
folding enthalpy [1]: -29.2 kcal/mol
Tm [2]: 34.7 °C

GCACCCGGAAACGGACGC ((..(((....)))..))
folding enthalpy [1]: -19.6 kcal/mol
Tm [2]: 38.7 °C

GCACCGACGAAAGTCTGC (((..(((....))))))
folding enthalpy [1]: -16.7 kcal/mol
Tm [2]: 35.3 °C

GCACCGCGAAAGCCATGC (((..((....))..)))
folding enthalpy [1]: -9.79 kcal/mol
Tm [2]: 28.6 °C

GCACCGCGAAAGCGTAGC ((..(((....)))..))
folding enthalpy [1]: -12.3 kcal/mol
Tm [2]: 41.2 °C

GCACCGCGAAAGCGTGGC ((..(((....)))..))
folding enthalpy [1]: -16.5 kcal/mol
Tm [2]: 56.1 °C

GCACCGCGAAAGCGTTGC (((.(((....))).)))
folding enthalpy [1]: -42.6 kcal/mol
Tm [2]: 56.3 °C

GCACCGCGAAAGCTATGC (((..((....))..)))
folding enthalpy [1]: -12.8 kcal/mol
Tm [2]: 31.1 °C

GCACCGCGAAAGCTGTGC ((((.((....)).))))
folding enthalpy [1]: -32.1 kcal/mol
Tm [2]: 66.2 °C

GCACCGGGAAACCGGCGC ((.((((....)))).))
folding enthalpy [1]: -41.3 kcal/mol
Tm [2]: 59.6 °C

GCACCGGGAAACTGGTGC (((((.(....).)))))
folding enthalpy [1]: -41 kcal/mol
Tm [2]: 61.2 °C

GCACCTGCGAAAGCATGC (((..(((....))))))
folding enthalpy [1]: -9.15 kcal/mol
Tm [2]: 33.6 °C

GCACCTGGAAACAGACGC ((..(((....)))..))
folding enthalpy [1]: -15.3 kcal/mol
Tm [2]: 29.2 °C

GCACGACGAAAGTCTGC (((.(((....))))))
folding enthalpy [1]: -20.8 kcal/mol
Tm [2]: 52.4 °C

GCACGAGAAATCGTGC ((((((....))))))
folding enthalpy [1]: -32 kcal/mol
Tm [2]: 68.6 °C

GCACGCCGAAAGGCTGC (((.(((....))))))
folding enthalpy [1]: -21.8 kcal/mol
Tm [2]: 64.6 °C

GCACGCCGAAAGGCTTGC (((.(((....))).)))
folding enthalpy [1]: -28.7 kcal/mol
Tm [2]: 58.3 °C

GCACGCGAAAGCGAATGC ((((((....)))..)))
folding enthalpy [1]: -18.6 kcal/mol
Tm [2]: 49.2 °C

GCACGCGAAAGCGCTTGC ((((((....)))..)))
folding enthalpy [1]: -13.3 kcal/mol
Tm [2]: 42.8 °C

GCACGCGAAAGCGGTTGC ((((((....)))..)))
folding enthalpy [1]: -13.3 kcal/mol
Tm [2]: 49.5 °C

GCACGCGAAAGCGTTGC ((((((....))).)))
folding enthalpy [1]: -17.8 kcal/mol
Tm [2]: 64.7 °C

GCACGCGGAAACGCGTAC (.(((((....))))).)
folding enthalpy [1]: -10.1 kcal/mol
Tm [2]: 48.1 °C

GCACGGCGAAAGCACTGC (((..((....))..)))
folding enthalpy [1]: -20.1 kcal/mol
Tm [2]: 40.5 °C

GCACGGCGAAAGCCAAGC ((..(((....)))..))
folding enthalpy [1]: -15.4 kcal/mol
Tm [2]: 46.6 °C

GCACGGCGAAAGCCATGC (((.(((....))).)))
folding enthalpy [1]: -36 kcal/mol
Tm [2]: 55.1 °C

GCACGGCGAAAGCTATGC (((..((....))..)))
folding enthalpy [1]: -19.9 kcal/mol
Tm [2]: 42.1 °C

GCACGTCGAAAGACTTGC (((.(((....))).)))
folding enthalpy [1]: -40.6 kcal/mol
Tm [2]: 51.1 °C

GCACGTGCGAAAGCATGC (((..(((....))))))
folding enthalpy [1]: -8.57 kcal/mol
Tm [2]: 40.4 °C

GCACGTGGAAACACGCGC ((.((((....)))).))
folding enthalpy [1]: -38.4 kcal/mol
Tm [2]: 57.5 °C

GCACGTGGAAACATGTGC ((((.((....)).))))
folding enthalpy [1]: -36.8 kcal/mol
Tm [2]: 56.9 °C

GCACTAACGAAAGTTTGC (((..(((....))))))
folding enthalpy [1]: -15 kcal/mol
Tm [2]: 32.7 °C

GCACTACGAAAGTATGC (((.(((....))))))
folding enthalpy [1]: -25.5 kcal/mol
Tm [2]: 43 °C

GCACTAGGAAACTAGTAC (.(((((....))))).)
folding enthalpy [1]: -20.8 kcal/mol
Tm [2]: 31 °C

GCACTATCGAAAGATTGC (((..(((....))))))
folding enthalpy [1]: -17.7 kcal/mol
Tm [2]: 30.6 °C

GCACTCGAAAGAGATTGC ((((((....)))..)))
folding enthalpy [1]: -15.2 kcal/mol
Tm [2]: 34.2 °C

GCACTCGAAAGAGGATGC ((((((....)))..)))
folding enthalpy [1]: -22.4 kcal/mol
Tm [2]: 40.1 °C

GCACTCGCGAAAGCGTGC (((..(((....))))))
folding enthalpy [1]: -14.7 kcal/mol
Tm [2]: 50.5 °C

GCACTGCGAAAGCACAGC ((..(((....)))..))
folding enthalpy [1]: -11.6 kcal/mol
Tm [2]: 29.2 °C

GCACTGCGAAAGCACTGC (((.(((....))).)))
folding enthalpy [1]: -28.1 kcal/mol
Tm [2]: 44.4 °C

GCACTGCGAAAGCATGC (((.(((....))))))
folding enthalpy [1]: -20.7 kcal/mol
Tm [2]: 53.1 °C

GCACTGCGAAAGCCGTGC ((((.((....)).))))
folding enthalpy [1]: -37.2 kcal/mol
Tm [2]: 63.3 °C

GCACTGCGAAAGCGATGC (((..((....))..)))
folding enthalpy [1]: -19.7 kcal/mol
Tm [2]: 45 °C

GCACTGCGAAAGCGTTGC (((..((....))..)))
folding enthalpy [1]: -23.6 kcal/mol
Tm [2]: 45.3 °C

GCACTTGGAAACAAATGC (((.(((....))).)))
folding enthalpy [1]: -24.8 kcal/mol
Tm [2]: 35.4 °C

GCACTTGGAAACAGGTGC ((((.((....)).))))
folding enthalpy [1]: -48.4 kcal/mol
Tm [2]: 51.7 °C

GCAGAACGAAAGTTATGC (((.(((....))).)))
folding enthalpy [1]: -39.3 kcal/mol
Tm [2]: 55.4 °C

GCAGAACGAAAGTTTGC (((.(((....))))))
folding enthalpy [1]: -25.9 kcal/mol
Tm [2]: 44.7 °C

GCAGAAGAAATTCTGC ((((((....))))))
folding enthalpy [1]: -32.6 kcal/mol
Tm [2]: 52.9 °C

GCAGAAGGAAACTTCCGC ((.((((....)))).))
folding enthalpy [1]: -20.6 kcal/mol
Tm [2]: 37.5 °C

GCAGACCCGAAAGGGTGC (((..(((....))))))
folding enthalpy [1]: -14.2 kcal/mol
Tm [2]: 50.3 °C

GCAGACCGAAAGGTGTGC (((.(((....))).)))
folding enthalpy [1]: -35.8 kcal/mol
Tm [2]: 63 °C

GCAGACCGAAAGGTTTGC (((.(((....))).)))
folding enthalpy [1]: -41.6 kcal/mol
Tm [2]: 63.4 °C

GCAGACGAAAGTCTTGC ((((((....))).)))
folding enthalpy [1]: -27 kcal/mol
Tm [2]: 51.3 °C

GCAGACGGAAACATCTGC (((((.(....).)))))
folding enthalpy [1]: -29.9 kcal/mol
Tm [2]: 44.5 °C
